Compounds with a hit are over-represented: about 1.5% of the library has one in this group of screens.
PKA-R2B activ – activators of PKA-R2B holoenzyme, primary screen, biochemical, fluorescence polarization, Cy5-IP20, human; PKA-R2B holoenzyme dissociation; R2B truncated from residue 108, S112A mutant; 0% DMSO only, 100% 113 µM cGMP; activation, % at 11.4 µM; 340,000 tested, 0.079% active; AID 504700, 2011;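 active means activation above a cutoff set at the mean over all compounds plus 3 SD, cut at about 18% in these data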;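 further: higher means more holoenzyme dissociation and a rise in polarization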
Target sequence (P31323 whole entry, looked up, other chains not shown, the tested form may be a part): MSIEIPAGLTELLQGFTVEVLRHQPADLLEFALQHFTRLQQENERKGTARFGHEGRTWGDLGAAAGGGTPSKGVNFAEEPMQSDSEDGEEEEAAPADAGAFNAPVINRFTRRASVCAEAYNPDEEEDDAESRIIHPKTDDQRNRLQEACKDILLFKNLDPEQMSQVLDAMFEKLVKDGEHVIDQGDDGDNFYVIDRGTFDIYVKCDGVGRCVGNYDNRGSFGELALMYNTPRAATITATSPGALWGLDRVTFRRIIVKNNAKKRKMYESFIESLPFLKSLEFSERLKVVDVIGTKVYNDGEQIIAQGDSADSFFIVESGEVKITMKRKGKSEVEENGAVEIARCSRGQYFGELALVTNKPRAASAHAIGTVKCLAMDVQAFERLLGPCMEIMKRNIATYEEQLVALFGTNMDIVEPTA
PKA-R1A act – activators of PKA-R1A holoenzyme, primary screen, biochemical, fluorescence polarization, Cy5-IP20, bovine R1A, mouse PKAc; cAMP-dependent protein kinase type I-alpha regulatory subunit (Bos taurus) + …; PKA-R1A dissociation; scaled: DMSO 0%, 113 µM cGMP 100%; activation, % at 11.4 µM; 340,000 tested, 0.083% active;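 active means percent activation above the mean of all tested compounds plus 3 SD, cut at about 19% in these data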;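 further: higher means more PKAc released from R1A so a rise in polarization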
H9c2 protect – cardioprotection against H2O2-induced cell death, primary screen, uHTS, H9c2 cells, ATPLite luminescence; H9c2 cardiomyocytes, H2O2 injury protection, 2 h; protection from H2O2 cell death, % at 20 µM; 360,000 tested, 0.63% active;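 active means compounds giving at least 50% protection of heart cells from peroxide-induced death in the single-dose screen, raw or plate-pattern-corrected value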
TbMetRS inhib – T. brucei MetRS inhibitors, primary screen, biochemical, luminescence; purified T. brucei MetRS, ATP depletion, Kinase-Glo luminescence; AID 624268, 2012; inhibition, % at 11.9 µM; 360,000 tested, 0.4% active;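 active means inhibition above a per-plate cutoff of the control wells' mean inhibition plus 3 SD, cut at about 5.5% in these data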
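Material: parasite MetRS enzyme / Replication: singlicate, one well per compound / Signal: luminescence of leftover ATP / Schedule: 2 h aminoacylation at 25 °C after 15 min preincubation / Medium: HEPES-MgCl2-KCl buffer plus DTT, spermine, BSA, pyrophosphatase / Doses: 11.9 µM single point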
Rin1 Abl inh – inhibitors of Rin1-Abl protein binding, primary screen, biochemical, TR-FRET | Tyrosine-protein kinase ABL1 (Homo sapiens) + Ras and Rab interactor 1 (Homo sapiens), … | inhibition, % at 7.35 µM | 360,000 tested, 0.4% active; in the data active means inhibition above about 5%, passing the limit was not always enough
TbMetRS confirm – T. brucei MetRS inhibitors, confirmation, biochemical, luminescence; 1,400 tested, 93% active; AID 624412, 2012; T. brucei MetRS enzyme, luminescence (ATP depletion); shares compounds with TbMetRS inhib; inhibition, % at 11.9 µM; in the data active means inhibition above about 7%
Jurkat tox – Jurkat T cell cytotoxicity, cytotoxicity control for T. brucei MetRS inhibitor project, luminescence, high throughput. AID 624413, 2012. shares compounds with TbMetRS inhib. Jurkat cells viability, ATP luminescence. inhibition, % at 8.3 µM. 1,400 tested, 12% active; in the data active means inhibition above about 15%
TbMetRS FP orth – T. brucei MetRS inhibitors, orthogonal assay for T. brucei MetRS inhibitor project, biochemical, fluorescence polarization; purified T. brucei MetRS; inhibition, % at 11.9 µM; shares compounds with TbMetRS inhib; 1,400 tested, 44% active; in the data active means inhibition above about 17%
Hits are given with their value.

What do the screens show for `O=C(Nc1nc2c(Cl)cccc2s1)c1ccc(Br)o1`?
PKA-R2B activ: inactive; PKA-R1A act: inactive; H9c2 protect: inactive; TbMetRS inhib: 6.8; Rin1 Abl inh: inactive; TbMetRS confirm: inactive; Jurkat tox: inactive; TbMetRS FP orth: inactive

What do the screens show for `CS(=O)(=O)c1ccc(Cl)c(NC(=O)c2ccc(-n3cncn3)c([N+](=O)[O-])c2)c1`?
PKA-R2B activ: inactive; PKA-R1A act: inactive; H9c2 protect: inactive; TbMetRS inhib: 57.2; Rin1 Abl inh: inactive; TbMetRS confirm: 81.4; Jurkat tox: inactive; TbMetRS FP orth: 67.0

How did CCN(CC)CCNC(=O)c1ccc(NC(=O)c2ccc(-n3cncn3)c([N+](=O)[O-])c2)cc1 do in these assays?
PKA-R2B activ: inactive; PKA-R1A act: inactive; H9c2 protect: inactive; TbMetRS inhib: 17.4; Rin1 Abl inh: inactive; TbMetRS confirm: 36.5; Jurkat tox: inactive; TbMetRS FP orth: inactive

Results for O=C(Nc1ccc(Cl)cc1)c1ccc(-n2cccn2)c([N+](=O)[O-])c1 ?
PKA-R2B activ: inactive; PKA-R1A act: inactive; H9c2 protect: inactive; TbMetRS inhib: inactive; Rin1 Abl inh: inactive

What do the screens show for `CS(=O)(=O)N1CCN(C(=O)c2cc(-c3cccnc3)nc3ccc(Br)cc23)CC1`?
PKA-R2B activ: inactive; PKA-R1A act: inactive; H9c2 protect: inactive; TbMetRS inhib: inactive; Rin1 Abl inh: inactive

What do the screens show for `COc1cc(C2C(C#N)=C(N)Oc3cc(C)oc(=O)c32)cc2c1OCO2` (stereo unspecified)?
PKA-R2B activ: inactive; PKA-R1A act: inactive; H9c2 protect: inactive; TbMetRS inhib: inactive; Rin1 Abl inh: inactive

What do the screens show for `CC1CCCCC1NC(=O)c1ccc(-n2cncn2)c([N+](=O)[O-])c1` (stereo unspecified)?
PKA-R2B activ: inactive; PKA-R1A act: inactive; H9c2 protect: inactive; TbMetRS inhib: 37; Rin1 Abl inh: inactive; TbMetRS confirm: 73; Jurkat tox: inactive; TbMetRS FP orth: 41

Results for COc1ccc2c(CC(=O)OCC(=O)Nc3ccc(C)cc3)coc2c1 ?
PKA-R2B activ: inactive; PKA-R1A act: inactive; H9c2 protect: inactive; TbMetRS inhib: 9.8; Rin1 Abl inh: inactive; TbMetRS confirm: 25; Jurkat tox: inactive; TbMetRS FP orth: inactive

What do the screens show for `Cc1ccc(C(=O)NNC(=O)c2ccc(-n3cncn3)c([N+](=O)[O-])c2)cc1`?
PKA-R2B activ: inactive; PKA-R1A act: inactive; H9c2 protect: inactive; TbMetRS inhib: 10.6; Rin1 Abl inh: inactive; TbMetRS confirm: 41.3; Jurkat tox: inactive; TbMetRS FP orth: 19.9

How did O=C1CCCN1c1ccc(S(=O)(=O)NCc2ccc(F)cc2)cc1 do in these assays?
PKA-R2B activ: inactive; PKA-R1A act: inactive; H9c2 protect: inactive; TbMetRS inhib: inactive; Rin1 Abl inh: inactive

How did COc1ccc(OC)c(NC(=O)COc2cc(O)c3c(c2)OC(C)(C)CC3=O)c1 do in these assays?
H9c2 protect: inactive; TbMetRS inhib: inactive; Rin1 Abl inh: inactive

What do the screens show for `CCOC(=O)c1ncccc1NC(=O)CC(=O)Nc1cccnc1C(=O)OCC`?
H9c2 protect: inactive; TbMetRS inhib: inactive; Rin1 Abl inh: inactive

How did CC(NC(=O)c1ccc2c(c1)OCO2)C(c1cccs1)N1CCN(c2ccccc2)CC1 (stereo unspecified) do in these assays?
PKA-R2B activ: inactive; PKA-R1A act: inactive; H9c2 protect: inactive; TbMetRS inhib: inactive; Rin1 Abl inh: inactive

What do the screens show for `CC(=O)NS(=O)(=O)c1ccc(NS(=O)(=O)c2ccc3ccccc3c2)cc1`?
PKA-R2B activ: inactive; PKA-R1A act: inactive; H9c2 protect: inactive; TbMetRS inhib: inactive; Rin1 Abl inh: inactive

What do the screens show for `Cc1cccc(C(=O)Nc2cc(Cl)ccc2-n2cncn2)c1[N+](=O)[O-]`?
PKA-R2B activ: inactive; PKA-R1A act: inactive; H9c2 protect: inactive; TbMetRS inhib: inactive; Rin1 Abl inh: inactive

Results for COc1ccc2c(CC(=O)OCC(=O)Nc3ccc4c(c3)OCO4)coc2c1 ?
PKA-R2B activ: inactive; PKA-R1A act: inactive; H9c2 protect: inactive; TbMetRS inhib: 10.0; Rin1 Abl inh: inactive; TbMetRS confirm: 15; Jurkat tox: inactive; TbMetRS FP orth: inactive

How did O=C(NNC(=O)c1cc(-c2cccnc2)nc2ccccc12)Nc1ccc(Cl)cc1 do in these assays?
PKA-R2B activ: inactive; PKA-R1A act: inactive; H9c2 protect: inactive; TbMetRS inhib: 20.1; Rin1 Abl inh: inactive; TbMetRS confirm: 31.0; Jurkat tox: inactive; TbMetRS FP orth: 21.7

How did CC(OC(=O)CN1C(=O)c2ccccc2C1=O)C(=O)NC1CCCCC1C (stereo unspecified) do in these assays?
PKA-R2B activ: inactive; PKA-R1A act: inactive; H9c2 protect: inactive; TbMetRS inhib: inactive; Rin1 Abl inh: inactive

Results for COc1ccc(CCn2c(C)cc3c(c2=O)C(c2ccc4c(c2)OCO4)C(C#N)=C(N)O3)cc1OC (stereo unspecified) ?
PKA-R2B activ: inactive; PKA-R1A act: inactive; H9c2 protect: inactive; TbMetRS inhib: 16; Rin1 Abl inh: inactive; TbMetRS confirm: inactive; Jurkat tox: inactive; TbMetRS FP orth: inactive

Results for CCOC(=O)C1CCCN(C(=O)c2ccc3c(c2)C(C)(C)CCC3(C)C)CC1 (stereo unspecified) ?
H9c2 protect: inactive; TbMetRS inhib: inactive; Rin1 Abl inh: inactive

What do the screens show for `Cc1onc(NC(=O)c2ccc(Cl)cc2Cl)c1Br`?
PKA-R2B activ: inactive; PKA-R1A act: inactive; H9c2 protect: inactive; TbMetRS inhib: inactive; Rin1 Abl inh: inactive

Results for COc1ccc(Cl)cc1C(=O)NNC(=O)c1nn(C)c(=O)c2ccccc12 ?
PKA-R2B activ: inactive; PKA-R1A act: inactive; H9c2 protect: inactive; TbMetRS inhib: inactive; Rin1 Abl inh: inactive

How did CN(C)S(=O)(=O)c1cccc(NC(=O)c2ccc(-n3cncn3)c([N+](=O)[O-])c2)c1 do in these assays?
PKA-R2B activ: inactive; PKA-R1A act: inactive; H9c2 protect: inactive; TbMetRS inhib: 43.2; Rin1 Abl inh: inactive; TbMetRS confirm: 78.3; Jurkat tox: inactive; TbMetRS FP orth: 49.8
